This note sets out measurements from ChEMBL document CHEMBL3352295, “Neuroprotective Xanthones from the Root Bark of Cudrania tricuspidata” (J Nat Prod, 2014).

Molecules are shown by their SMILES.

Experiment [1] in a line: Neuroprotective activity against 6-hydroxydopamine-induced human SH-SY5Y cell death after 24 hrs by MTT assay. It counts as functional, cell-based. In short, it runs like this:
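SH-SY5Y cells seeded at 2 × 10^4 cells/well, grown 24 h, then exposed to 100 μM 6-OHDA together with test compounds (at least four concentrations) for 24 h. Viability by MTT (0.5 mg/mL in PBS, 37 °C, 4 h), formazan dissolved in DMSO, absorbance 540 nm. EC50 = half-maximal protection, from semilog concentration–effect plot; triplicate, mean ± SD; curcumin positive control.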

Another experiment deals with SH-SY5Y. The experiment in a line: Ratio of curcumin EC50 to compound EC50 for neuroprotective activity against 6-hydroxydopamine-induced human SH-SY5Y cell death after 24 hrs by MTT assay. In kind it is functional. In short, it runs like this: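 SH-SY5Y cells seeded at 2 × 10^4 cells/well and grown 24 h. Cells then received 100 μM 6-OHDA together with test samples at ≥4 concentrations for a further 24 h. Viability was read by MTT (0.5 mg/mL in PBS, 37 °C, 4 h), with formazan dissolved in DMSO and read at 540 nm. EC50 (half-maximal protection) was taken from semilog plots, triplicate, mean ± SD. Curcumin was the reference.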

Consider `C=CC(C)(C)c1c(O)cc(O)c2c(=O)c3c(CC(=O)C(=C)C)c(OC)c(O)cc3oc12`, for which the EC50 in experiment [1] came out at 7.2 µM.

The compound `C=CC(C)(C)c1c(O)cc(O)c2c(=O)c3c(CC(O)C(=C)C)c(O)c(O)cc3oc12` (stereo not given) returned an EC50 in experiment [1] of 16.6 µM. Compound `CC(C)=CCc1c(O)c(O)cc2c(=O)c3c4c(c(O)cc3oc12)C(C)(C)C(C)O4` (stereo not given) registered an EC50 in experiment [1] of 2.4 µM. The same measure, in the same setting: then `CC1Oc2cc3oc4c5c(c(O)cc4c(=O)c3c(O)c2C1(C)C)OC(C)(C)C(O)C5` (stereo not given), with 2.2 µM. In experiment [1], `C=CC(C)(C)c1c(O)cc(O)c2c(=O)c3c(cc(O)c4oc(C(=C)C)cc43)oc12` showed an EC50 of 0.8 µM. Moreover, in the experiment on SH-SY5Y, the “Ratio EC50” value was determined as 7. `C=CC(C)(C)c1c(OC)cc(O)c2c(=O)c3c(CC(O)C(=C)C)c(O)c(O)cc3oc12` (stereo not given) yielded an EC50 in experiment [1] of 2.3 µM.

For the compound `CC1(C)C=Cc2c(cc(O)c3c(=O)c4c5c(ccc4oc23)OC(C)(C)C=C5)O1`, the EC50 in experiment [1] came out at 4.5 µM. This EC50 lies about 2-fold higher than the previous one.

`CC1(C)C=Cc2c(cc(O)c3c(=O)c4cccc(O)c4oc23)O1` showed an EC50 in experiment [1] of 5.1 µM. `C=CC(C)(C)c1c(O)cc(O)c2c(=O)c3ccc(O)c(OC)c3oc12`: the EC50 in experiment [1] was found to be 0.7 µM. In addition, the “Ratio EC50” value in the experiment on SH-SY5Y is given as 7. On to `CC(C)=CCc1c2c(c(O)c3c(=O)c4ccc(O)c(O)c4oc13)C(C)(C)C(C)O2` (stereo not given), for which, in experiment [1], the EC50 worked out at 3 µM. Still for that read-out and setting: then `C=CC(C)(C)c1c(O)cc2oc3c(CC=C(C)C)c(O)c(O)cc3c(=O)c2c1O` [CUDRAXANTHONE L], with 8.2 µM; and `COc1cc(/C=C/C(=O)CC(=O)/C=C/c2ccc(O)c(OC)c2)ccc1O` [CURCUMIN], with 6 µM. The same measure, in the same setting: the figure for `CC1(C)C=Cc2c(cc(O)c3c(=O)c4cc(O)ccc4oc23)O1` [NIGROLINEAXANTHONE F] is 15.5 µM.
